Results taken from ChEMBL document CHEMBL3352245, “Discovery of a series of aryl-N-(3-(alkylamino)-5-(trifluoromethyl)phenyl)benzamides as TRPA1 antagonists” (Bioorg Med Chem Lett, 2014).
pIC50: −log10 of the molar value. In brackets after ≈: the same amount, converted by molar mass.

Columns and labels:
[1] = target: Transient receptor potential cation channel subfamily A member 1 (Homo sapiens, UniProt O75762); assay: Antagonist activity at human TRPA1 expressed in HEK293-TREx cells assessed as change in calcium level by Fluo-4NW assay; type: cell-based
Transient receptor potential cation channel subfamily A member 1, sequence (O75762 whole entry): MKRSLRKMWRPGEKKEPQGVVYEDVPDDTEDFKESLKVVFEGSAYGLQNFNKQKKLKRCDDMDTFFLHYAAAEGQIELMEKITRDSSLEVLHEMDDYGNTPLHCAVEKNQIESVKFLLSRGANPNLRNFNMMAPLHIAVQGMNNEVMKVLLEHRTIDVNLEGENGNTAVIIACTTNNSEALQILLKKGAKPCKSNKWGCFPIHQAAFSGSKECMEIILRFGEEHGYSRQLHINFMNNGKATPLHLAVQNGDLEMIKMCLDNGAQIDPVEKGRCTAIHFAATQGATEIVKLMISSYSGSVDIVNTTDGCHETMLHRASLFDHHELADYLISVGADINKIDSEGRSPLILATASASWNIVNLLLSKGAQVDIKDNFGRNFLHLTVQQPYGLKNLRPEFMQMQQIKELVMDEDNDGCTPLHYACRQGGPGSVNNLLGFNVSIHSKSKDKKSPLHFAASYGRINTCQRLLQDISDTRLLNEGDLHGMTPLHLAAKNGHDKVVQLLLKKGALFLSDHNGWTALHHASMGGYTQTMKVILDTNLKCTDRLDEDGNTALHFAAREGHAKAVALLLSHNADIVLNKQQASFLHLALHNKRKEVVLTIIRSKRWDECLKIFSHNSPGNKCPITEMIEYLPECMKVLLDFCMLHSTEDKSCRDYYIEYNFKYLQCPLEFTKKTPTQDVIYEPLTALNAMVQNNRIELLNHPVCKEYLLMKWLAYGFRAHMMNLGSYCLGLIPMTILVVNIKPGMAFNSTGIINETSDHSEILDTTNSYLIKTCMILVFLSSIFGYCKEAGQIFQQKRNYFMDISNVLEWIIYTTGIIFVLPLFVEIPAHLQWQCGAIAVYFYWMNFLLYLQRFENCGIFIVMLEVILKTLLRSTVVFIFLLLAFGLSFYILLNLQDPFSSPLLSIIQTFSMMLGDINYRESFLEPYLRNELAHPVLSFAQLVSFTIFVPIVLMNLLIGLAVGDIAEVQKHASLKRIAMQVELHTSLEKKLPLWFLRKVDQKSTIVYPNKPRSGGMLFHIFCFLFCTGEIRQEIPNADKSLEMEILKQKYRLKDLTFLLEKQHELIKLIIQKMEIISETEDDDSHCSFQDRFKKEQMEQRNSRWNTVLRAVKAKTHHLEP
Method in brief: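 Human receptor; values are means of at least 2 experiments, with replicate error within 20% of value.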

[2] = Thermodynamic solubility of the compound in buffer at pH 7.4 by HPLC/UV detection method; type: physicochemical; settings: read-out: Therm_solubility
Method in brief: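 Thermodynamic solubility in pH 7.4 buffer. Dissolved compound is quantified by HPLC with UV detection.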

[3] = Intrinsic clearance in human liver microsomes at 1 uM in presence of NADPH; type: ADME; settings: read-out: CLH
Method in brief: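 Incubated with human liver microsomes at 1 mg/mL protein plus NADPH. Test compound at 1 μM.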

Plasma = assay: Fraction unbound in human plasma at 10 uM by equilibrium dialysis method; type: ADME, cell-free
Method in brief: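 Test compound at 10 μM in human plasma. Binding is measured by equilibrium dialysis.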

[4] = Apparent permeability from apical to basolateral across human Caco2 cells at pH 7.4 at 10 uM by Transwell assay; type: ADME, cell-based; settings: Caco-2, pH 7.4
Method in brief: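 Caco-2 monolayer in a Transwell format. Compound at 10 μM is applied apically and apical-to-basolateral apparent permeability is measured at pH 7.4.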

Cytochrome P450 1A2 = target: T1, Cytochrome P450 1A2 (Homo sapiens, UniProt P05177); assay: Competitive inhibition of CYP1A2 in human liver microsomes by LC-MS/MS analysis; type: ADME
T1 sequence (P05177 whole entry): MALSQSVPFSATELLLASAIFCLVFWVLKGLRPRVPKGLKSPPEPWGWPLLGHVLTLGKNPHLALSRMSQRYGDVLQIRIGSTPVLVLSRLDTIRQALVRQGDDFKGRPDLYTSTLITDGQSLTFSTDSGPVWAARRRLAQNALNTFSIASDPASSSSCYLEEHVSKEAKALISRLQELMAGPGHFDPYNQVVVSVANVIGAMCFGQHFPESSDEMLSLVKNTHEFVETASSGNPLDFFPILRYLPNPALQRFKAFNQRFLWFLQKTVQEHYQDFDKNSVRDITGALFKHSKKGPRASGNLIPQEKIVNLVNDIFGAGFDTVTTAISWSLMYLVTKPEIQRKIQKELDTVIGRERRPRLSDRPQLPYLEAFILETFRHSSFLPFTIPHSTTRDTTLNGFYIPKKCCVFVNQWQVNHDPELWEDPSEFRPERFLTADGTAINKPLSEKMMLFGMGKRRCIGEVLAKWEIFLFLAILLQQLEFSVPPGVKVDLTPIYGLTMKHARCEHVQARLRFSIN
Method in brief: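 Competitive inhibition screen in human liver microsomes using standard probe substrates. Metabolites are detected by LC-MS/MS. The panel also covered 2C9, 2C19, 2D6 and 3A4.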

CYP2D6 = CYP2D6 (Homo sapiens, UniProt P10635); assay: Time-dependent inhibition of CYP2D6 in human liver microsomes at 10 uM by LC-MS/MS analysis; type: ADME
CYP2D6, sequence (P10635 whole entry): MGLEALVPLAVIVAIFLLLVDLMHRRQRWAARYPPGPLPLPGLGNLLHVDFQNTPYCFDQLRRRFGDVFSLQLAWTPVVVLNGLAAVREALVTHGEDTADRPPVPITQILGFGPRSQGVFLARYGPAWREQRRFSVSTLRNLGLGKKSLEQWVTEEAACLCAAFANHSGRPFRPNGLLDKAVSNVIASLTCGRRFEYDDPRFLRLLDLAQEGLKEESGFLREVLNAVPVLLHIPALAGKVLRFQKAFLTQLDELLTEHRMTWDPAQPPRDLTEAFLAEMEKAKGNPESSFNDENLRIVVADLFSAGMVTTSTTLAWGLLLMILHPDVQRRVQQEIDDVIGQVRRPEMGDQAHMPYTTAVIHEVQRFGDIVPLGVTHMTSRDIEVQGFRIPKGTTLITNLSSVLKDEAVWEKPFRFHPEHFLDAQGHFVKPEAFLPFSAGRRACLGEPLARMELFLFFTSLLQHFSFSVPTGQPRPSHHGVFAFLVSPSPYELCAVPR
Method in brief: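 IC50-shift screen for time-dependent inhibition in human liver microsomes with test compound at 10 μM. The panel also covered 1A2, 2C9 and 3A4.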

Row | pIC50 [1] | SMILES | further results
1 | 7.04 | CC(C)Nc1cc(NC(=O)c2c(F)cccc2F)cc(C(F)(F)F)c1 | solubility thermodynamic [2]: 1 µM (≈ 0.358 µg/mL); microsomal CLint at 1 µM [3]: 73 µL/min/mg; Fu (Plasma): < 1%; Papp A→B at 10 µM [4]: 6.9 ×10⁻⁶ cm/s
2 | 5.57 | O=C(Nc1cc(NCc2cccs2)cc(C(F)(F)F)c1)c1cccs1 | 
3 | 5.54 | O=C(Nc1cc(NCc2ccccc2)cc(C(F)(F)F)c1)c1cccs1 | 
4 | 5.41 | O=C(Nc1cc(NCCc2ccccc2)cc(C(F)(F)F)c1)c1cccs1 | 
5 | 5.64 | COC(=O)Nc1cc(NC(=O)c2cccs2)cc(C(F)(F)F)c1 | 
6 | < 4.49 | CCCN(CCC)c1cc(NC(=O)c2cccs2)cc(C(F)(F)F)c1 | 
7 | 5.89 | CC(C)C(C)Nc1cc(NC(=O)c2cccs2)cc(C(F)(F)F)c1 (stereo not given) | 
8 | 6.10 | CC(C)CNc1cc(NC(=O)c2cccs2)cc(C(F)(F)F)c1 | 
9 | 6.41 | CCCNc1cc(NC(=O)c2cccs2)cc(C(F)(F)F)c1 | 
10 | 6.54 | CC(C)Nc1cc(NC(=O)c2cccs2)cc(C(F)(F)F)c1 | 
11 | 6.70 | CCCNc1cc(NC(=O)c2ccccc2)cc(C(F)(F)F)c1 | solubility thermodynamic [2]: 8 µM (≈ 2.58 µg/mL); microsomal CLint at 1 µM [3]: 154 µL/min/mg; Fu (Plasma): < 1%; Papp A→B at 10 µM [4]: 6.2 ×10⁻⁶ cm/s; pIC50 (Cytochrome P450 1A2): 6.85; inhibition at 10 µM (CYP2D6): 35%
12 | < 4.49 | CCCNc1cc(NC(=O)c2ccccn2)cc(C(F)(F)F)c1 | 
13 | 6.03 | CCCNc1cc(NC(=O)c2cccnc2)cc(C(F)(F)F)c1 | 
14 | 5.59 | CCCNc1cc(NC(=O)c2ccncc2)cc(C(F)(F)F)c1 | 
15 | 5.85 | CCCNc1cc(NC(=O)c2ccc(F)cc2)cc(C(F)(F)F)c1 | 
16 | 5.92 | CCCNc1cc(NC(=O)c2ccc(F)c(F)c2)cc(C(F)(F)F)c1 | 
17 | 6.96 | CCCNc1cc(NC(=O)c2c(F)cccc2F)cc(C(F)(F)F)c1 | solubility thermodynamic [2]: 7 µM (≈ 2.51 µg/mL); microsomal CLint at 1 µM [3]: 96 µL/min/mg; Fu (Plasma): < 1%; Papp A→B at 10 µM [4]: 2.7 ×10⁻⁶ cm/s; pIC50 (Cytochrome P450 1A2): 5.82
18 | < 4.49 | CCCNc1cc(N)cc(C(F)(F)F)c1 | 
19 | 7.13 | CCNc1cc(NC(=O)c2c(F)cccc2F)cc(C(F)(F)F)c1 | solubility thermodynamic [2]: 5 µM (≈ 1.72 µg/mL); microsomal CLint at 1 µM [3]: 115 µL/min/mg; Fu (Plasma): < 1%
20 | < 4.49 | CCCN(C)c1cc(NC(=O)c2c(F)cccc2F)cc(C(F)(F)F)c1 | 
21 | < 4.49 | CCCOc1cc(NC(=O)c2c(F)cccc2F)cc(C(F)(F)F)c1 | 
22 | 5.72 | CCCNc1cc(C)cc(NC(=O)c2c(F)cccc2F)c1 | 
